Measurements pooled from the literature.
Compare with care: the assays were run in different laboratories.
Target: Serine/threonine-protein kinase WNK2 (WNK2, Homo sapiens, UniProt Q9Y3S1)

| SMILES | test | conditions | remaining binding [%] |
| --- | --- | --- | --- |
| Cc1nc(Cc2cccc(C(F)(F)F)c2)sc1-c1ccc(C(N)=O)nc1 | cell-free assay, competition with immobilised ligand | 1 µM | 100 |
| O=C(NCCCN1CCOCC1)c1ccc(Nc2nccc(-c3cc4ccccc4s3)n2)cc1 | binding, competition with immobilised ligand | 1 µM | 60 |
| COc1ccnn2ncc(-c3ccnc(N(C)C)n3)c12 | binding | 1 µM | 100 |
| CNC(=O)Nc1ccc2c(c1)CC[C@@]21OC(=O)N(CC(=O)N(Cc2ccc(F)cc2)[C@@H](C)C(F)(F)F)C1=O | cell-free assay, competition with immobilised ligand | 1 µM | 100 |
| c1cnn2ncc(-c3ccnc(N4CCC45COC5)n3)c2c1 | binding | 1 µM | 78 |
| Cc1c[nH]c2nccc(Oc3c(F)cc(Nc4cc(Cl)nc(N)n4)cc3F)c12 | cell-free assay, competition with immobilised ligand | 0.1 µM | 96 |
| O=C(Nc1c[nH]nc1C(=O)NC1CCNCC1)c1cc(F)cc(F)c1 | binding, competition with immobilised ligand | 1 µM | 100 |
| C=CC(=O)N1CCC(C(=O)NCC(=O)N2CCN(c3nc(-c4cnc(N)nc4C(F)F)nc(N4CCOCC4)n3)CC2)CC1 | binding, competition with immobilised ligand | 1 µM | 92 |
| C[C@@H](c1cccc(C#N)c1)n1cc(Cl)cc(C(N)=O)c1=N | cell-free assay, competition with immobilised ligand | 1 µM | 67 |
| N[C@H]1CCN(c2nccc(-c3cnn4ncccc34)n2)C1 | binding | 1 µM | 100 |
| O=C(c1ccc(Nc2nccc(-c3cc4ccccc4s3)n2)cc1)N1CCC(N2CCCC2)CC1 | binding, competition with immobilised ligand | 1 µM | 87 |
| Cc1cnn2ncc(-c3ccnc(N(C)C)n3)c2c1 | binding | 1 µM | 100 |
| COc1cnc(Nc2cccc(S(N)(=O)=O)c2)nc1N1CCN(c2ccccc2)C(=O)C1 | binding, competition with immobilised ligand | 1 µM | 100 |
| FC(F)(F)Oc1cccc(-c2cnc3ccc(-c4ccncc4)nn23)c1 | binding, competition with immobilised ligand | 5 µM | 86 |
| COc1cnc(Nc2cccc(S(N)(=O)=O)c2)nc1N1CCN(c2ccccc2)CC1 | binding, competition with immobilised ligand | 1 µM | 35 |
| CCc1ccccc1C(=O)Nc1n[nH]c2c(C)c(F)c(C3C(C#N)=C(C)N(C)C(C)=C3C#N)cc12 | cell-free assay, competition with immobilised ligand | 1 µM | 100 |
| Cc1cnc(Nc2ccc(C(=O)N3CCC(N4CCCC4)CC3)cc2)nc1-c1cc2ccccc2s1 | binding, competition with immobilised ligand | 1 µM | 69 |
| F[C@@H]1CCN(c2nccc(-c3cnn4ncccc34)n2)C1 | binding | 1 µM | 100 |
| CC1=C(C#N)[C@@H](c2ccc3[nH]nc(C)c3c2)C(C#N)=C(c2ccc(Cl)cc2)N1 | cell-free assay, competition with immobilised ligand | 1 µM | 100 |
| c1cncc(-c2cccc(Nc3nccc(NC4CCCCC4)n3)c2)c1 | binding, competition with immobilised ligand | 10 µM | 100 |
| C[C@H]1CCN(c2nccc(-c3cnn4ncccc34)n2)C1 | binding | 1 µM | 98 |
